According to the RNAGym collection of RNA variant scans (doi:10.1126/science.aae0568):
Variants at the floor of the assay were thinned out.

B1: tRNA (parent)
chain: GUUCCGUUGGCGUAAUGGUAACGCGUCUCCCUCCUAAGGAGAAGACUGCGGGUUCGAGUCCCGUACGGAACG

Variants of: B1
Assay: yeast fitness relative to wild type (ratio to wild type); higher = fitter; tRNA-Arg(CCU), competitive growth, 37 C, YPD
Method in brief: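 Variants of the tRNA-Arg(CCU) gene were chemically synthesised with a 3% per-site mutation rate across 69 sites and placed at the native genomic locus in Saccharomyces cerevisiae. Six parallel replicates of the pooled strains were competed in YPD at 37°C for 24 hours, and gene amplicons from the start and end populations were read by 100-nucleotide paired-end sequencing. Darwinian fitness relative to wild type was derived from changes in genotype frequencies. Genotypes required ≥ 100 starting reads, and estimates < 0.5 were set to 0.5.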
For G6C G18C C22U, the yeast fitness was 0.548.
With G6C G12C U47A the yeast fitness was ≤ 0.5.
For G6C G17A A36U C46A U53C C66A, the yeast fitness was ≤ 0.5.
In the case of G6C G10A A14C U16A C27U C33U, the yeast fitness is reported as ≤ 0.5.
Work on G6C G23C C24A yielded a yeast fitness of 0.585.
G6C G12A A21G gave a yeast fitness of 0.552.
Work on G6C G12A U35A yielded a yeast fitness of 0.55.
For G6C U7C G9C C49U, the yeast fitness was ≤ 0.5.
With G6C U8C A43U U59C the yeast fitness was ≤ 0.5.
For G6C U19A, the yeast fitness was 0.78.
Variant G6C G18C A21G A40U C49U C61U A70G has a yeast fitness of 0.564.
For G6C U8C A20G G50A A57U, the yeast fitness was ≤ 0.5.
In the case of G6C G17A C24A U32C A45C, the yeast fitness is reported as ≤ 0.5.
For G6C G10A U16G C24U G50C, the yeast fitness was 0.609.
G6C G12A G51A showed a yeast fitness of 0.538.
For G6C U7C A14G A20C A57C, the yeast fitness was ≤ 0.5.
In the case of G6C G25A A37U, the yeast fitness is reported as ≤ 0.5.
G6C G10A C27A showed a yeast fitness of 0.586.
In the case of G6C G12A A21G C66U, the yeast fitness is reported as ≤ 0.5.
With G6C G17A A40U the yeast fitness was ≤ 0.5.
With G6C G17A C24A U32C A45C C60A the yeast fitness was ≤ 0.5.
In the case of G6C U26C U64A, the yeast fitness is reported as ≤ 0.5.
For G6C G17A A36G C60U G63C, the yeast fitness was ≤ 0.5.
In the case of G6C G10A G17A A36U G51C A69C, the yeast fitness is reported as ≤ 0.5.
G6C C55U A70G gave a yeast fitness of 0.7.
G6C G17A A36C C62G showed a yeast fitness of 0.536.
In the case of G6C G23A, the yeast fitness is reported as 0.893.
Work on G6C G18A G23A C30U C33U A65G yielded a yeast fitness of 0.536.
For G6C G51C A57G C61U A65C, the yeast fitness was ≤ 0.5.
For G6C U7C C31A, the yeast fitness was ≤ 0.5.
With G6C G25A A37U A42G the yeast fitness was ≤ 0.5.
For G6C G63A, the yeast fitness was 0.911.
For G6C G63C, the yeast fitness was 0.689.
For G6C G12A C31A A43G, the yeast fitness was ≤ 0.5.
With G6C G38C G68A A70U the yeast fitness was ≤ 0.5.
In the case of G6C U8C G25A C34U A43U, the yeast fitness is reported as ≤ 0.5.
In the case of G6C U35A, the yeast fitness is reported as 0.876.
In the case of G6C U13G C55G, the yeast fitness is reported as 0.659.
In the case of G6C G58C C61A, the yeast fitness is reported as 0.528.
For G6C C62A G67C, the yeast fitness was ≤ 0.5.
With G6C U8A C22U C61G the yeast fitness was 0.501.
G6C C66A A70U showed a yeast fitness of 0.538.
In the case of G6C G10C C11U G23A C24G C46G, the yeast fitness is reported as ≤ 0.5.
For G6C U7G U16G A43G, the yeast fitness was 0.707.
With G6C U13G G18A U54C C55A the yeast fitness was ≤ 0.5.
Work on G6C C66A yielded a yeast fitness of 0.927.
With G6C C66U the yeast fitness was 1.01.
With G6C U8C the yeast fitness was 0.662.
In the case of G6C G18A G51C A65C, the yeast fitness is reported as ≤ 0.5.
In the case of G6C G12A, the yeast fitness is reported as 0.85.
Work on G6C G12C yielded a yeast fitness of 0.676.
In the case of G6C G10A C27A C49U C66U, the yeast fitness is reported as ≤ 0.5.
For G6C U13G G18A G48C G68U, the yeast fitness was ≤ 0.5.
Variant G6C U26C G68A has a yeast fitness of 0.537.
Work on G6C U8C G48A yielded a yeast fitness of 0.664.
In the case of G6C U16A G23C U64A, the yeast fitness is reported as ≤ 0.5.
Variant G6C U16A has a yeast fitness of 0.631.
With G6C U16G the yeast fitness was 0.68.
For G6C U16C, the yeast fitness was 0.803.
For G6C U7C G23C C24A C49U C60A, the yeast fitness was ≤ 0.5.
With G6C G41A A45C A57C the yeast fitness was ≤ 0.5.
With G6C G25C C29G G52A A69U the yeast fitness was 0.527.
Variant G6C U7G G17C has a yeast fitness of 0.525.
G6C U8C C22U showed a yeast fitness of 0.526.
With G6C G17A C30U A42C A43G the yeast fitness was ≤ 0.5.
Variant G6C G23C C24U G68A has a yeast fitness of 0.689.
For G6C G18C C22U C34G A36U G56C G63A, the yeast fitness was ≤ 0.5.
With G6C G12A A37C G51A U53C C62A the yeast fitness was ≤ 0.5.
In the case of G6C U8C G58C G67A, the yeast fitness is reported as ≤ 0.5.
For G6C G17A U19G A69U, the yeast fitness was ≤ 0.5.
For G6C G17A A37G C60G A70U, the yeast fitness was ≤ 0.5.
In the case of G6C G9A, the yeast fitness is reported as 1.03.
With G6C U8G U19G C33A A42C G58A the yeast fitness was ≤ 0.5.
In the case of G6C U13G G18A C55G, the yeast fitness is reported as ≤ 0.5.
In the case of G6C G51C A65C, the yeast fitness is reported as 0.579.
With G6C G48C A65U A70U the yeast fitness was ≤ 0.5.
With G6C U7G U16G A43G A65C the yeast fitness was 0.805.
With G6C G17C C27U A40U C60U the yeast fitness was ≤ 0.5.
For G6C G12A C27U G39C G63A, the yeast fitness was ≤ 0.5.
In the case of G6C U8C G41C, the yeast fitness is reported as ≤ 0.5.
G6C U13C gave a yeast fitness of 0.823.
With G6C U16A C30A A69U the yeast fitness was ≤ 0.5.
With G6C G51A A65G C66U the yeast fitness was ≤ 0.5.
For G6C U13A A20U A21G A69U, the yeast fitness was ≤ 0.5.
With G6C G44C the yeast fitness was 0.853.
G6C U8C A14G gave a yeast fitness of 0.522.
Variant G6C C60G has a yeast fitness of 0.731.
Variant G6C U32C has a yeast fitness of 0.994.
Work on G6C G17C C31G A36G U59C yielded a yeast fitness of 0.599.
For G6C G12A U47A G51C A65G, the yeast fitness was ≤ 0.5.
Work on G6C U13G C22A C34G C62A yielded a yeast fitness of 0.59.
Variant G6C G41C C49G U59G G63A C66U has a yeast fitness of 0.54.
Work on G6C U8C G56A yielded a yeast fitness of 0.672.
With G6C G25A C27G U59A U64G the yeast fitness was ≤ 0.5.
In the case of G6C G9A A21U U28C U35G A36C A65G C66A, the yeast fitness is reported as ≤ 0.5.
With G6C U8A C22U U59C the yeast fitness was ≤ 0.5.
In the case of G6C G41C A45G G63A C66G G67C, the yeast fitness is reported as ≤ 0.5.
With G6C G10C C29U C30G A45U the yeast fitness was ≤ 0.5.
For G6C G9A A21U U28G C34U G63A, the yeast fitness was ≤ 0.5.
With G6C U8C C33U A43G G58A C60U the yeast fitness was ≤ 0.5.
For G6C G52C C61A, the yeast fitness was ≤ 0.5.
With G6C U19A G38C C55A the yeast fitness was ≤ 0.5.
In the case of G6C G17A A36U G58C, the yeast fitness is reported as ≤ 0.5.
With G6C U26C A37U A43U the yeast fitness was ≤ 0.5.
G6C G48A gave a yeast fitness of 1.01.
For G6C G10C A40G A42U, the yeast fitness was ≤ 0.5.
G6C G50A gave a yeast fitness of 0.865.
In the case of G6C C61G, the yeast fitness is reported as 0.675.
Variant G6C C61U has a yeast fitness of 0.726.
G6C U32A A37U gave a yeast fitness of 0.583.
For G6C G10A U16G C31A, the yeast fitness was ≤ 0.5.
For G6C G67A, the yeast fitness was 0.874.
Work on G6C G67U yielded a yeast fitness of 0.844.
For G6C G67C, the yeast fitness was 0.75.
For G6C G9A G48C G51C U53A C66A, the yeast fitness was ≤ 0.5.
For G6C G25C A40U A65C, the yeast fitness was ≤ 0.5.
Variant G6C U8C C66U has a yeast fitness of 0.73.
For G6C G9A A21U U28G C34U, the yeast fitness was ≤ 0.5.
G6C G41C C49G showed a yeast fitness of 0.544.
With G6C U7C G12A C24U C29G G50C C66U the yeast fitness was ≤ 0.5.
With G6C G25C the yeast fitness was 0.971.
In the case of G6C G25A, the yeast fitness is reported as 1.17.
For G6C G41A A45U, the yeast fitness was ≤ 0.5.
For G6C G17A C24A U32C A45C C60A A69U, the yeast fitness was ≤ 0.5.
Variant G6C G51C has a yeast fitness of 0.596.
In the case of G6C U16G C27U C60G, the yeast fitness is reported as 0.582.
G6C G10C gave a yeast fitness of 0.649.
In the case of G6C U8C C49U A65U, the yeast fitness is reported as ≤ 0.5.
In the case of G6C U8C C11U G39C C55A, the yeast fitness is reported as ≤ 0.5.
With G6C U28C C46U A69G the yeast fitness was ≤ 0.5.
With G6C U8C G41A A42C G50C A70G the yeast fitness was ≤ 0.5.
In the case of G6C G25A C27G A57U, the yeast fitness is reported as ≤ 0.5.
With G6C G58C U64A the yeast fitness was 0.529.
For G6C U7G C24G C34U U53C C55G C62A, the yeast fitness was ≤ 0.5.
G6C U7G showed a yeast fitness of 0.725.
For G6C G51A A70G, the yeast fitness was ≤ 0.5.
In the case of G6C U7G C24U C27A C60U, the yeast fitness is reported as ≤ 0.5.
Variant G6C G44C G67U has a yeast fitness of 0.501.
In the case of G6C G18C C22U C34G A36U C49A A57C C66U, the yeast fitness is reported as ≤ 0.5.
G6C G17C U32G A40C G67A showed a yeast fitness of 0.603.
For G6C U7G U19A C27G G67U, the yeast fitness was ≤ 0.5.
Work on G6C G41C yielded a yeast fitness of 0.671.
For G6C G17A C24A U32C, the yeast fitness was ≤ 0.5.
Work on G6C U13C C33U A42C C60U A69G yielded a yeast fitness of 0.665.
G6C C55U gave a yeast fitness of 0.873.
In the case of G6C G38C, the yeast fitness is reported as 0.693.
Variant G6C G12A C27U G39C has a yeast fitness of 0.616.
In the case of G6C G41C C49G U54C U59G G63A C66U, the yeast fitness is reported as ≤ 0.5.
G6C G18A showed a yeast fitness of 0.729.
With G6C U7A C27U the yeast fitness was ≤ 0.5.
With G6C G50A G67A the yeast fitness was 0.606.
For G6C U19A A20U C22G U28C C34A G52A, the yeast fitness was ≤ 0.5.
Work on G6C U26A yielded a yeast fitness of 0.641.
Work on G6C U26C yielded a yeast fitness of 0.959.
G6C U26G showed a yeast fitness of 0.721.
Variant G6C U8C C49U has a yeast fitness of 0.531.
G6C G9C U54C gave a yeast fitness of 0.603.
G6C G68A gave a yeast fitness of 0.662.
With G6C G10A U16G C24U G50C C55U the yeast fitness was ≤ 0.5.
In the case of G6C U16G U35A G51C, the yeast fitness is reported as ≤ 0.5.
In the case of G6C U8C U54C G58A, the yeast fitness is reported as ≤ 0.5.
With G6C G12A G58C C61U A69C the yeast fitness was ≤ 0.5.
For G6C G50C U53C C55U, the yeast fitness was ≤ 0.5.
For G6C G18C C22U C34G A36U A57C C66U, the yeast fitness was ≤ 0.5.
For G6C G12A C30G A36U A42C, the yeast fitness was ≤ 0.5.
Variant G6C G17A C30U A42C has a yeast fitness of 0.63.
G6C U16G C62U gave a yeast fitness of 0.532.
